Test results: ChEMBL document CHEMBL4229493, “Synthesis and anticancer activity studies of indolylisoxazoline analogues” (Bioorg Med Chem Lett, 2018)
Activity calls are given as the source filed them. The calls are words filed in the database; no cut-off is given here.

Experiments:
Format in all cases: functional, cell-based
CWR22R = assay: Growth inhibition of human 22Rv1 cells after 48 hrs by MTT assay; conditions: 22Rv1, 48 h
LNCaP C4-2 [1] = assay: Growth inhibition of human C4-2 cells after 48 hrs by MTT assay; conditions: LNCaP C4-2, 48 h
HEK293 = assay: Growth inhibition of HEK293 cells after 48 hrs by MTT assay; conditions: Homo sapiens, HEK293, 48 h
BXPC-3 = assay: Growth inhibition of human BxPC3 cells after 48 hrs by MTT assay; conditions: BXPC-3, 48 h
MDA-MB-231 = assay: Growth inhibition of human MDA-MB-231 cells after 48 hrs by MTT assay; conditions: MDA-MB-231, 48 h
PC-3 = assay: Growth inhibition of human PC3 cells after 48 hrs by MTT assay; conditions: PC-3, 48 h
NCI-H460 = assay: Antiproliferative activity against human NCI-H460 cells
LNCaP C4-2 [2] = assay: Induction of ROS generation in human C4-2 cells at 10 uM after 48 hrs by H2-DCF-DA staining based inverted fluorescent microscopic method
Outline: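 C4-2 cells left untreated or exposed 48 h to compound at 10 μM. H2O2 (10 μM) was the positive control. Intracellular ROS was stained with DCFDA and fluorescence quantified.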

LNCaP C4-2 [3] = assay: Induction of apoptosis in human C4-2 cells assessed as nuclear fragmentation at 2.5 uM after 48 hrs by acridine orange/ethidium bromide staining based inverted fluorescent microscopic method
Outline: (§1)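 C4-2 cells were incubated 48 h with compound, alongside untreated controls. They were then stained with acridine orange (live and dead cells) and ethidium bromide (dead cells only). Nuclear morphology was scored for red fragmented nuclei as apoptosis versus necrosis.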

LNCaP C4-2 [4] = assay: Induction of apoptosis in human C4-2 cells assessed as PARP cleavage at 2.5 uM after 48 hrs by Western blot analysis
LNCaP C4-2 [5] = assay: Induction of apoptosis in human C4-2 cells assessed as DNA fragmentation by measuring DNA ladder formation at 10 uM after 48 hrs by agarose gel electrophoresis method
LNCaP C4-2 [6] = assay: Antimigratory activity against human C4-2 cells at 10 uM after 12 to 48 hrs by wound healing assay
Outline: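 A scratch was made in a C4-2 monolayer. Cells were incubated further for 12, 24 and 48 h, then fixed and imaged to follow migration into the wound.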

Prostatic carcinoma cell = assay: Cytotoxicity against human prostate cancer cells
LNCaP C4-2 [7] = assay: Induction of apoptosis in human C4-2 cells assessed as nuclear fragmentation at 3.5 uM after 48 hrs by acridine orange/ethidium bromide staining based inverted fluorescent microscopic method; outline: as §1
LNCaP C4-2 [8] = assay: Induction of apoptosis in human C4-2 cells assessed as PARP cleavage at 3.5 uM after 48 hrs by Western blot analysis

COc1ccc2c(c1)c(C1CC(c3ccncc3)=NO1)cn2Cc1ccc(Cl)cc1 (stereo not given)
IC50 (CWR22R): 10.6 µM | IC50 (LNCaP C4-2 [1]): > 100 µM | IC50 (HEK293): 14.2 µM | IC50 (BXPC-3): > 100 µM | IC50 (MDA-MB-231): 26 µM | IC50 (PC-3): 55.2 µM

COc1ccc2c(C3CC(c4ccncc4)=NO3)cn(Cc3ccc(Cl)cc3)c2c1 (stereo not given)
IC50 (CWR22R): 17.3 µM | IC50 (LNCaP C4-2 [1]): > 100 µM | IC50 (HEK293): 37.2 µM | IC50 (BXPC-3): > 100 µM | IC50 (MDA-MB-231): > 100 µM | IC50 (PC-3): 95.1 µM

c1ccc2c(C3CC(c4ccc5c(c4)OCO5)=NO3)c[nH]c2c1 (stereo not given)
IC50 (CWR22R): > 100 µM | IC50 (LNCaP C4-2 [1]): 15.8 µM | IC50 (HEK293): > 100 µM | IC50 (BXPC-3): 27 µM | IC50 (MDA-MB-231): 26.6 µM | IC50 (PC-3): > 100 µM

COc1cc(-c2cnc(-c3ccc4c(ccn4C)c3)o2)cc(OC)c1OC
IC50 (NCI-H460): 0.0062 µM

COc1cccc2c1C(=O)c1c(O)c3c(c(O)c1C2=O)C[C@@](O)(C(=O)CO)C[C@@H]3O[C@H]1C[C@H](N)[C@H](O)[C@H](C)O1 [DOXORUBICIN]
IC50 (LNCaP C4-2 [1]): 3.25 µM | IC50 (HEK293): 3.9 µM | IC50 (BXPC-3): 9.12 µM | IC50 (PC-3): 9.58 µM

OO
Activity (LNCaP C4-2 [2]): Active

Fc1ccc2c(C3CC(c4ccncc4)=NO3)c[nH]c2c1 (stereo not given)
IC50 (CWR22R): 3.66 µM | IC50 (LNCaP C4-2 [1]): 8 µM | IC50 (HEK293): 9.5 µM | IC50 (BXPC-3): 9.5 µM | IC50 (MDA-MB-231): 5 µM | IC50 (PC-3): 12.9 µM

Cc1c(C2CC(c3ccncc3)=NO2)c2ccccc2n1Cc1ccc(Cl)cc1 (stereo not given)
IC50 (CWR22R): 8.33 µM | IC50 (LNCaP C4-2 [1]): 2.5 µM | IC50 (HEK293): 2.5 µM | IC50 (BXPC-3): 13.5 µM | IC50 (MDA-MB-231): 6.66 µM | IC50 (PC-3): 11.2 µM | Activity (LNCaP C4-2 [3]): Active | Activity (LNCaP C4-2 [4]): Active | Activity (LNCaP C4-2 [5]): Active | Activity (LNCaP C4-2 [2]): inactive | Activity (LNCaP C4-2 [6]): Active

COc1ccc2[nH]cc(C3CC(c4ccncc4)=NO3)c2c1 (stereo not given)
IC50 (CWR22R): 35.5 µM | IC50 (LNCaP C4-2 [1]): > 100 µM | IC50 (HEK293): > 100 µM | IC50 (BXPC-3): 68.5 µM | IC50 (MDA-MB-231): > 100 µM | IC50 (PC-3): > 100 µM

COc1ccc(C2=NOC(c3c[nH]c4ccccc34)C2)cc1OC (stereo not given)
IC50 (CWR22R): 16.7 µM | IC50 (LNCaP C4-2 [1]): 65.5 µM | IC50 (HEK293): > 100 µM | IC50 (BXPC-3): > 100 µM | IC50 (MDA-MB-231): > 100 µM | IC50 (PC-3): 70.1 µM

COc1cc(-c2nnc(-c3cn(C)c4ccccc34)[nH]2)cc(OC)c1OC
IC50 (Prostatic carcinoma cell): 0.8 µM

Cc1[nH]c2ccccc2c1C1CC(c2ccncc2)=NO1 (stereo not given)
IC50 (CWR22R): 17.3 µM | IC50 (LNCaP C4-2 [1]): 45.1 µM | IC50 (HEK293): > 100 µM | IC50 (BXPC-3): 95.5 µM | IC50 (MDA-MB-231): 26.6 µM | IC50 (PC-3): 21.2 µM

Clc1ccc(Cn2cc(C3CC(c4ccncc4)=NO3)c3ccccc32)cc1 (stereo not given)
IC50 (CWR22R): 9.6 µM | IC50 (LNCaP C4-2 [1]): 11.4 µM | IC50 (HEK293): 10.2 µM | IC50 (BXPC-3): > 100 µM | IC50 (MDA-MB-231): 13.7 µM | IC50 (PC-3): 25.7 µM

COc1cc(C2=NOC(c3c[nH]c4ccccc34)C2)cc(OC)c1OC (stereo not given)
IC50 (CWR22R): 4.51 µM | IC50 (LNCaP C4-2 [1]): 5 µM | IC50 (HEK293): 5 µM | IC50 (BXPC-3): 13.5 µM | IC50 (MDA-MB-231): 11.7 µM | IC50 (PC-3): 15.5 µM

c1ccc2c(C3CC(c4ccncc4)=NO3)c[nH]c2c1 (stereo not given)
IC50 (CWR22R): > 100 µM | IC50 (LNCaP C4-2 [1]): 12.8 µM | IC50 (HEK293): > 100 µM | IC50 (BXPC-3): 30.5 µM | IC50 (MDA-MB-231): 19.7 µM | IC50 (PC-3): > 100 µM

COc1ccc2[nH]cc(C3CC(c4cc(OC)c(OC)c(OC)c4)=NO3)c2c1 (stereo not given)
IC50 (CWR22R): 11.3 µM | IC50 (LNCaP C4-2 [1]): 71.2 µM | IC50 (HEK293): 45.4 µM | IC50 (BXPC-3): > 100 µM | IC50 (MDA-MB-231): 26 µM | IC50 (PC-3): 42.6 µM

COc1ccc2c(C3CC(c4ccncc4)=NO3)c[nH]c2c1 (stereo not given)
IC50 (CWR22R): 16.3 µM | IC50 (LNCaP C4-2 [1]): 3.5 µM | IC50 (HEK293): 4.16 µM | IC50 (BXPC-3): 9.5 µM | IC50 (MDA-MB-231): 7.38 µM | IC50 (PC-3): 10.5 µM | Activity (LNCaP C4-2 [7]): Active | Activity (LNCaP C4-2 [8]): Active | Activity (LNCaP C4-2 [5]): Active | Activity (LNCaP C4-2 [2]): inactive | Activity (LNCaP C4-2 [6]): Active
